Test results reported in ChEMBL document CHEMBL1773023, “Potent and selective phosphopeptide mimetic prodrugs targeted to the Src homology 2 (SH2) domain of signal transducer and activator of transcription 3” (J Med Chem, 2011).
The source made the active and inactive calls. The calls are words filed in the database; no cut-off is given here.

Tests used:
[1] = target: G1/S-specific cyclin-D1 (Homo sapiens) (UniProt P24385); test: Inhibition of Cyclin D1 in human HCC-827 cells at 5 uM after up to 24 hrs by Western blotting; format: cell-based
[2] = Cytotoxicity against human NCI-H528 cells assessed as cell growth inhibition at 5 to 10 uM after 72 hrs by MTT assay; format: functional
Procedure, shortened: (§1)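 Cell lines with constitutive Stat3 phosphorylation (melanoma, NSCLC) exposed to prodrug at 5–10 μM. Percent growth inhibition recorded.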

[3] = target: T1, Signal transducer and activator of transcription 3 (Homo sapiens, UniProt P40763); test: Inhibition of IL6-induced SH2 domain of Stat3 phosphorylation at Tyr705 in human A375 cells up to 10 uM treated 1.5 hrs before IL6 challenge measured after 30 mins by Western blotting; format: cell-based; conditions: A-375
Procedure, shortened: (§2)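 Hey, MeWo and A375 cells (3×10^5/well, RPMI1640, overnight, fresh medium) given increasing prodrug concentrations for 2 h, with IL-6 10 ng/mL during the final 30 min; pStat3 and total Stat3 by Western blot.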

[4] = target: T1, Signal transducer and activator of transcription 3; test: Inhibition of SH2 domain of Stat3 constitutive phosphorylation at Tyr705 in human MDA-MB-468 cells at 5 uM after 16 hrs by Western blotting; format: cell-based
Procedure, shortened: (§3)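 MDA-MB-468 cells given a single 5 μM prodrug dose and harvested at set times; pTyr705 and total Stat3 by Western blot of 12 μg lysate protein on 8% SDS-PAGE.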

[5] = target: T1, Signal transducer and activator of transcription 3; test: Inhibition of SH2 domain of Stat3 constitutive phosphorylation at Tyr705 in human MDA-MB-468 cells at 0.5 uM after 2 hrs by Western blotting; format: cell-based
Procedure, shortened: (§4)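 MDA-MB-468 cells (4×10^5/well, DMEM 10% FCS, overnight) given prodrug from freshly made 10 mM DMSO stock for 2 h. Lysates in Hepes pH 7.4 Triton buffer with phosphatase/protease inhibitors; 12 μg protein on 8% SDS-PAGE, PVDF, probed for pStat3 Y705 by ECL, then stripped and reprobed for total Stat3.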

[6] = target: T1, Signal transducer and activator of transcription 3; test: Inhibition of EGF-induced SH2 domain of Stat3 phosphorylation at Tyr705 in human MDA-MB-468 cells at 5 uM treated 1.5 hrs before EGF challenge measured after 30 mins by Western blotting; format: cell-based
Procedure, shortened: (§5)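 MDA-MB-468 cells pretreated 1.5 h with prodrug (5 μM), then EGF 100 ng/mL for 30 min; lysates split onto three PVDF blots probed for phospho/total Stat3, pSer473/total Akt, and phospho/total Stat5.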

MeWo = test: Cytotoxicity against human MeWo cells assessed as cell growth inhibition at 5 to 10 uM after 72 hrs by MTT assay; format: functional; procedure, shortened: as §1
[7] = Cytotoxicity against human NCI-H1819 cells assessed as cell growth inhibition at 5 to 10 uM after 72 hrs by MTT assay; format: functional; procedure, shortened: as §1
[8] = target: RAC-alpha serine/threonine-protein kinase (Homo sapiens) (UniProt P31749); test: Inhibition of Akt phosphorylation at Ser473 in human HCC-827 cells at 5 uM after up to 24 hrs by Western blotting; format: cell-based
A549 = test: Cytotoxicity against human A549 cells assessed as cell growth inhibition at 5 to 10 uM after 72 hrs by MTT assay; format: functional; procedure, shortened: as §1
NCI-H520 = test: Cytotoxicity against human NCI-H520 cells assessed as cell growth inhibition at 5 to 10 uM after 72 hrs by MTT assay; format: functional; procedure, shortened: as §1
[9] = target: T1, Signal transducer and activator of transcription 3; test: Inhibition of IL6-induced SH2 domain of Stat3 phosphorylation at Tyr705 in human MeWo cells up to 10 uM treated 1.5 hrs before IL6 challenge measured after 30 mins by Western blotting; format: cell-based; procedure, shortened: as §2
[10] = Cytotoxicity against human SKOV3ip cells after 72 hrs by SRB assay; format: functional, cell-based; conditions: SKOV3-ip
Procedure, shortened: (§6)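 Cancer cell lines (MCF-7, SKOV3-ip, HCC-827) dosed daily with prodrug for three days; viability by SRB assay.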

[11] = Cytotoxicity against human HCC827 cells after 72 hrs by SRB assay; format: functional, cell-based; conditions: HCC827, 72 h; procedure, shortened: as §6
MCF7 = test: Cytotoxicity against human MCF7 cells after 72 hrs by SRB assay; format: functional, cell-based; conditions: MCF7, 72 h; procedure, shortened: as §6
MDA-MB-468 [12] = test: Decrease of Bcl-xl gene expression in human MDA-MB-468 cells at 5 uM; format: functional, cell-based
[13] = target: MAP kinase p38 (Homo sapiens) (UniProt O15264+Q15759+Q16539+P53778); test: Inhibition of p38 MAPK phosphorylation in human HCC-827 cells at 5 uM after up to 24 hrs by Western blotting; format: cell-based
[14] = target: T1, Signal transducer and activator of transcription 3; test: Inhibition of SH2 domain of Stat3 constitutive phosphorylation at Tyr705 in human MDA-MB-468 cells at 5 uM after 8 hrs by Western blotting; format: cell-based; procedure, shortened: as §3
A-375 = test: Cytotoxicity against human A375 cells assessed as cell growth inhibition at 5 to 10 uM after 72 hrs by MTT assay; format: functional; procedure, shortened: as §1
[15] = target: T1, Signal transducer and activator of transcription 3; test: Inhibition of IL6-induced SH2 domain of Stat3 phosphorylation at Tyr705 in human HEY cells up to 10 uM treated 1.5 hrs before IL6 challenge measured after 30 mins by Western blotting; format: cell-based; procedure, shortened: as §2
[16] = target: T1, Signal transducer and activator of transcription 3; test: Inhibition of SH2 domain of Stat3 phosphorylation at Tyr705 in human SKOV3-ip cells up to 10 uM by Western blotting
[17] = target: T1, Signal transducer and activator of transcription 3; test: Inhibition of SH2 domain of Stat3 constitutive phosphorylation at Tyr705 in human MDA-MB-468 cells at 0.1 uM after 2 hrs by Western blotting; format: cell-based; procedure, shortened: as §4
[18] = target: RAC-alpha serine/threonine-protein kinase (Homo sapiens) (UniProt P31749); test: Inhibition of EGF-induced Akt phosphorylation at Ser473 in human MDA-MB-468 cells at 5 uM treated 1.5 hrs before EGF challenge measured after 30 mins by Western blotting; format: cell-based; procedure, shortened: as §5
[19] = target: T1, Signal transducer and activator of transcription 3; test: Inhibition of SH2 domain of Stat3 phosphorylation at Tyr705 in human HCC-827 cells at 5 uM after 10 mins by Western blotting; format: cell-based
Procedure, shortened: (§7)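 HCC-827 NSCLC cells treated with 5 μM prodrug and sampled over a time course from 10 min to 24 h; pStat3 by Western blot.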

[20] = target: T1, Signal transducer and activator of transcription 3; test: Inhibition of SH2 domain of Stat3 constitutive phosphorylation at Tyr705 in human MDA-MB-468 cells at 5 uM after 4 hrs by Western blotting; format: cell-based; procedure, shortened: as §3
[21] = target: Focal adhesion kinase 1 (Homo sapiens) (UniProt Q05397); test: Inhibition of constitutive FAK phosphorylation at Tyr861 in human MDA-MB-468 cells at 5 uM measured after 2 hrs by Western blotting
[22] = Cytotoxicity against human H1299 cells assessed as cell growth inhibition at 5 to 10 uM after 72 hrs by MTT assay; format: functional, NCI-H1299; procedure, shortened: as §1
[23] = target: T1, Signal transducer and activator of transcription 3; test: Inhibition of SH2 domain of Stat3 phosphorylation at Tyr705 in human HCC-827 cells at 5 uM after 4 hrs by Western blotting; format: cell-based; procedure, shortened: as §7
MDA-MB-468 [24] = test: Selectivity ratio of inhibition of IFNgamma-induced Stat1 phosphorylation at Tyr701 to inhibition of EGF-induced SH2 domain of Stat3 phosphorylation at Tyr705 in human MDA-MB-468 cells; format: cell-based

T1 sequence (P40763 whole entry, the tested form may be a part): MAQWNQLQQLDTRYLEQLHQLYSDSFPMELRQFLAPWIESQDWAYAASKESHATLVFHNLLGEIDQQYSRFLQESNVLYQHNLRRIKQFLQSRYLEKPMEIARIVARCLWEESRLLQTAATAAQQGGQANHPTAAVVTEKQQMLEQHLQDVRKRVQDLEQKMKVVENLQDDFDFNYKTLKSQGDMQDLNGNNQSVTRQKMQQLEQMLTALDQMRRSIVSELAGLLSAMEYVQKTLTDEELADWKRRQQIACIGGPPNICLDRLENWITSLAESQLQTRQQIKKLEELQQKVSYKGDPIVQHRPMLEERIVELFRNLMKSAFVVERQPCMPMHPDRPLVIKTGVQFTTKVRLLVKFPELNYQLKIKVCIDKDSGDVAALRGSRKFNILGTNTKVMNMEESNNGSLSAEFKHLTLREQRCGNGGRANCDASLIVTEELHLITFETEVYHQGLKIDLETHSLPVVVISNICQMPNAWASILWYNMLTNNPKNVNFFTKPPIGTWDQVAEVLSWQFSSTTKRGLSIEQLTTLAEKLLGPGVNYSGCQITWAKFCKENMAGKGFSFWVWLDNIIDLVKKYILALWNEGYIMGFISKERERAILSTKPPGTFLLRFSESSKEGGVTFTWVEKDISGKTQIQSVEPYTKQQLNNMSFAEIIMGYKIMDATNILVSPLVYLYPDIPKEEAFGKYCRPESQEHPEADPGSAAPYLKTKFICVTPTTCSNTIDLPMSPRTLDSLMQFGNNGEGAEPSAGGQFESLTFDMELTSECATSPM
RAC-alpha serine/threonine-protein kinase (Homo sapiens), sequence (P31749 whole entry, the tested form may be a part): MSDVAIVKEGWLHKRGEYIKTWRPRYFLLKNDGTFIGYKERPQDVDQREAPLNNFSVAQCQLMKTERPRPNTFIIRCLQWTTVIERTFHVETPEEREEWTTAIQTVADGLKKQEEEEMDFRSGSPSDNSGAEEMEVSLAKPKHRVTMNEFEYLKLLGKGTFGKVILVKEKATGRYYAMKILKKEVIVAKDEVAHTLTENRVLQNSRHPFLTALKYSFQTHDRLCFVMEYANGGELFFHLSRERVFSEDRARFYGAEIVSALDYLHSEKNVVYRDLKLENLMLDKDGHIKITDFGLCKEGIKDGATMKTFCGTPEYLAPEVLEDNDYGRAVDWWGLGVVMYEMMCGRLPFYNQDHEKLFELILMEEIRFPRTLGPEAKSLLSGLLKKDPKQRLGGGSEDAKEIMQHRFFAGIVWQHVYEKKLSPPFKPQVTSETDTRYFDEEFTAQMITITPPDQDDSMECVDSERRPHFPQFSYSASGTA
G1/S-specific cyclin-D1 (Homo sapiens), sequence (P24385 whole entry): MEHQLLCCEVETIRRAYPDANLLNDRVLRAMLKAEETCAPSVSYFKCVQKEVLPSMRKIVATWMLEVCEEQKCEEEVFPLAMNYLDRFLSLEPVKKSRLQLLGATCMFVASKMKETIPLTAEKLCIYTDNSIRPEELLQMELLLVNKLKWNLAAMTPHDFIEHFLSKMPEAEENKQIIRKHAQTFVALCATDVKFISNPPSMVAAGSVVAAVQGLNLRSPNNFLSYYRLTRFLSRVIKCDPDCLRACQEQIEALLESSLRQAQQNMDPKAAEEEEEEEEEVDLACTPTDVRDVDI
Focal adhesion kinase 1 (Homo sapiens), sequence (Q05397 2-1052 limits assumed): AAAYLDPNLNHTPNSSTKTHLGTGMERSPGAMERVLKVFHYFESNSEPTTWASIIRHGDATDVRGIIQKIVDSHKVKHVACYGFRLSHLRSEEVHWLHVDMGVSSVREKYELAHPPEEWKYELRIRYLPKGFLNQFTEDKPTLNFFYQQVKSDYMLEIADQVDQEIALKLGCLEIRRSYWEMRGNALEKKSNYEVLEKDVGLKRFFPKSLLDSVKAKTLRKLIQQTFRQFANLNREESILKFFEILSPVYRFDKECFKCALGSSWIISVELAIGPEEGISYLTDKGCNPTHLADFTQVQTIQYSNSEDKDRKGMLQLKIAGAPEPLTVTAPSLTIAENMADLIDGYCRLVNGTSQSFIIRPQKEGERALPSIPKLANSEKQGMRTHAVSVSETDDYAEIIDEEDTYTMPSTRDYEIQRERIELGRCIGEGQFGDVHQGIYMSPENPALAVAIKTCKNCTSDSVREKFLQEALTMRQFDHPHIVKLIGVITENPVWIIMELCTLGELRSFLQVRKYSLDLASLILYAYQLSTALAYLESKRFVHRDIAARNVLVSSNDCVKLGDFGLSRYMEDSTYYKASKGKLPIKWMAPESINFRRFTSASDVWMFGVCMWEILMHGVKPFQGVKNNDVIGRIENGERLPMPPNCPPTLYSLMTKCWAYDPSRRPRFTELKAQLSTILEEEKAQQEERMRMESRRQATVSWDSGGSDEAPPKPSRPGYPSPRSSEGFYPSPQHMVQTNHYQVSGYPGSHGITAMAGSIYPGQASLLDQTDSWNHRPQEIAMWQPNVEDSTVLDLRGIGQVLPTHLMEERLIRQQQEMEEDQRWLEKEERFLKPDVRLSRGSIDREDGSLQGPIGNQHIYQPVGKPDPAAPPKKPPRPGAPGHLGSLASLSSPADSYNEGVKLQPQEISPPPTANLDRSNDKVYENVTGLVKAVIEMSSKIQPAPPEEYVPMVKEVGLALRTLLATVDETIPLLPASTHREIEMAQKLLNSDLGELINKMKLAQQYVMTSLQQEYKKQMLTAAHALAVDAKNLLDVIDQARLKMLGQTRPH

SMILES: C/C(=C\C(=O)N[C@H]1CCc2cccc3c2N(C1=O)[C@H](C(=O)N[C@H](C)CCC(N)=O)C3)c1ccc(C(F)(F)P(=O)(OCOC(=O)C(C)(C)C)OCOC(=O)C(C)(C)C)cc1
- inhibition [1]: inactive
- growth inhibition (GI) [2]: <20%
- inhibition [3]: Active
- inhibition [4]: inactive
- inhibition [5]: Active
- inhibition [6]: Active
- growth inhibition (GI) (MeWo): <20%
- growth inhibition (GI) [7]: <20%
- inhibition [8]: inactive
- growth inhibition (GI) (A549): <20%
- growth inhibition (GI) (NCI-H520): <20%
- inhibition [9]: Active
- IC50 [10]: > 30 µM
- IC50 [11]: > 30 µM
- IC50 (MCF7): > 30 µM
- Activity (MDA-MB-468 [12]): inactive
- inhibition [13]: inactive
- inhibition [14]: Active
- growth inhibition (GI) (A-375): <20%
- inhibition [15]: Active
- inhibition [16]: Active
- inhibition [17]: Active
- inhibition [18]: inactive
- inhibition [19]: Active
- inhibition [20]: Active
- inhibition [21]: inactive
- growth inhibition (GI) [22]: <20%
- inhibition [23]: Active
- Ratio (MDA-MB-468 [24]): 10
